From ChEMBL document CHEMBL4376814, “Novel cyclin-dependent kinase 9 (CDK9) inhibitor with suppression of cancer stemness activity against non-small-cell lung cancer” (Eur J Med Chem, 2019)
Calls of active or inactive are those of the source. No cut-off for these calls is given here.

How the values were obtained:
[1] = target: Mitogen-activated protein kinase 1 (Homo sapiens) (UniProt P28482); assay: Inhibition of recombinant full-length human MAPK2 at 1 uM using MBP as substrate measured after 40 mins in presence of [gamma33P]ATP by scintillation counting method relative to control
Sequence of Mitogen-activated protein kinase 1 (Homo sapiens) (P28482 whole entry): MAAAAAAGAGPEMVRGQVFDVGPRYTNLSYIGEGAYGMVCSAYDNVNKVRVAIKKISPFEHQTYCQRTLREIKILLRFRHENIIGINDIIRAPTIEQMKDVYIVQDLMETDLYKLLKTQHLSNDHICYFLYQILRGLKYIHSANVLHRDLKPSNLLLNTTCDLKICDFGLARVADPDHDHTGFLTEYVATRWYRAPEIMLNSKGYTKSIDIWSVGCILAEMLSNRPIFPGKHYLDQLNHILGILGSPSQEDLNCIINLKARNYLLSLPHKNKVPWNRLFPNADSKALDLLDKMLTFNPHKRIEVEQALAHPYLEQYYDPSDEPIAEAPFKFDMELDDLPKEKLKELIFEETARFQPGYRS

NCI-H1299 [2] = assay: Induction of apoptosis in human H1299 cells assessed as early apoptotic cells at 0.25 uM after 48 hrs by AnnexinV-FITC/PI staining-based flow cytometric analysis (reference value: 0.248%); type: functional
[3] = test system: PI3-kinase p110-alpha/p85-alpha (Homo sapiens), P27986+P42336 [H1047R]; assay: Inhibition of recombinant full-length human PI3K p110alpha/p85alpha H1047R mutant at 1 uM using phosphatidylinositol-4, 5-bisphosphate as substrate measured after 40 mins by fluorescence assay relative to control
[4] = target: Serine/threonine-protein kinase tousled-like 1 (Homo sapiens) (UniProt Q9UKI8); assay: Inhibition of recombinant full-length human TLK1 at 1 uM using casein as substrate measured after 40 mins in presence of [gamma33P]ATP by scintillation counting method relative to control
Sequence of Serine/threonine-protein kinase tousled-like 1 (Homo sapiens) (Q9UKI8 whole entry): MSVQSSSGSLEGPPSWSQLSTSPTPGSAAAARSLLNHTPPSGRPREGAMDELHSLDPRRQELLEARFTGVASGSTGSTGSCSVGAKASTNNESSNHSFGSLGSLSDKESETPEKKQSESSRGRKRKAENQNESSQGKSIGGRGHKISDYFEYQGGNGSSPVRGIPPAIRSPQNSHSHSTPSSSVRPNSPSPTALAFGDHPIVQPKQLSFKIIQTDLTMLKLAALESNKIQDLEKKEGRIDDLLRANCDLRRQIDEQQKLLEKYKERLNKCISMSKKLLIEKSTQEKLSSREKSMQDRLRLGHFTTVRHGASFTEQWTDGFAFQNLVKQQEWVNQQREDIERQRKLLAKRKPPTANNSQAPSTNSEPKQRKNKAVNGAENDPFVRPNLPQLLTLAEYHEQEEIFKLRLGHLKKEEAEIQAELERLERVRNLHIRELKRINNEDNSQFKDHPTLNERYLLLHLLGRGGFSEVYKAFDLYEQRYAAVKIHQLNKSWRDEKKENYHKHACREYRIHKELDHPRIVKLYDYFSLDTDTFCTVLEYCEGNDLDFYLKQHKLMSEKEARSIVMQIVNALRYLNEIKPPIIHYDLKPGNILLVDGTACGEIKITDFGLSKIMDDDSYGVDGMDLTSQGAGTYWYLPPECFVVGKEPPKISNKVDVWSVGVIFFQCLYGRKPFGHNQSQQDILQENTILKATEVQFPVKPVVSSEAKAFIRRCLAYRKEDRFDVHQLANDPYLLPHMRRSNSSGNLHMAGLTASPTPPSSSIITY

A549 [5] = assay: Induction of apoptosis in human A549 cells assessed as necrotic cells at 0.25 uM after 48 hrs by AnnexinV-FITC/PI staining-based flow cytometric analysis (reference value: 0.664%); type: functional
[6] = target: Fibroblast growth factor receptor 1 (Homo sapiens) (UniProt P11362); assay: Inhibition of recombinant human FGFR1 (456 to 765 residues) at 1 uM using KKKSPGEYVNIEFG as substrate measured after 40 mins in presence of [gamma33P]ATP by scintillation counting method relative to control
A549 [7] = assay: Induction of cell cycle arrest in human A549 cells assessed as accumulation at G2/M phase after 24 hrs by propidium iodide/RNase staining based flow cytometric analysis; type: functional
Outline: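 A549 and H1299 plated at 5×10^5 cells/mL in 6-well plates, treated after adherence for 24 h. Washed with PBS, fixed overnight in ice-cold 75% ethanol, stained with propidium iodide plus RNase A for 30 min at 37 °C, analysed by flow cytometry for phase distribution. Means ± SD, three independent experiments.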

[8] = target: Serine/threonine-protein kinase Nek2 (Homo sapiens) (UniProt P51955); assay: Inhibition of recombinant full-length human NEK2 at 1 uM using myelin basic protein as substrate measured after 40 mins in presence of [gamma33P]ATP by scintillation counting method relative to control
Homo sapiens = species on record: Homo sapiens; assay: Inhibition of recombinant human Mer H628Q/R794A mutant (557 to 882 residues) at 1 uM using GGMEDIYFEFMGGKKK as substrate measured after 40 mins in presence of [gamma33P]ATP by scintillation counting method relative to control
[9] = target: cGMP-dependent protein kinase 2 (Homo sapiens) (UniProt Q13237); assay: Inhibition of recombinant full-length human PRKG2 at 1 uM using KKLRRTLSFAEPG as substrate measured after 40 mins in presence of [gamma33P]ATP by scintillation counting method relative to control
Sequence of cGMP-dependent protein kinase 2 (Homo sapiens) (Q13237 whole entry): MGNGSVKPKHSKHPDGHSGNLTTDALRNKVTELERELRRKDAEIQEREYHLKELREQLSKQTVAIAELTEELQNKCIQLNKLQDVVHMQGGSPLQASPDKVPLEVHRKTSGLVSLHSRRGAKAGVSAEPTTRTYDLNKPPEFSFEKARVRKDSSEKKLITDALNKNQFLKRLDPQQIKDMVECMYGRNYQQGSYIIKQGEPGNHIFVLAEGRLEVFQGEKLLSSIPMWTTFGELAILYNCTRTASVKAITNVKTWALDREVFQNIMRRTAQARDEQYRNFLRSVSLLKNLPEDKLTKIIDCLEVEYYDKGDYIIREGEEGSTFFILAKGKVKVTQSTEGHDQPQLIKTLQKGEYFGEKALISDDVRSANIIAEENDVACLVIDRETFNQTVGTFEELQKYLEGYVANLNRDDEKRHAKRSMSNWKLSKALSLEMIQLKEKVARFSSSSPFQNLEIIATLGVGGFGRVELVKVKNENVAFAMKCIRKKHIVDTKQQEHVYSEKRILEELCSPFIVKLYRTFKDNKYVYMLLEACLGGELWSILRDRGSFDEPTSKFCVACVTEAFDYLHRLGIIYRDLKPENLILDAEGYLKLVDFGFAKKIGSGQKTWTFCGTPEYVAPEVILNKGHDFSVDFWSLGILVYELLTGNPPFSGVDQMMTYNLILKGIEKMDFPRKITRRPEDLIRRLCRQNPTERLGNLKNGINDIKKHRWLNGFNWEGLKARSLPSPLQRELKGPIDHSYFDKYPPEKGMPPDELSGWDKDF

[10] = target: Aurora kinase C (Homo sapiens) (UniProt Q9UQB9); assay: Inhibition of recombinant human AURKC (35 to end residues) at 1 uM using AKRRRLSSLRA as substrate measured after 40 mins in presence of [gamma33P]ATP by scintillation counting method relative to control
Sequence of Aurora kinase C (Homo sapiens) (Q9UQB9 whole entry, the tested form may be a part): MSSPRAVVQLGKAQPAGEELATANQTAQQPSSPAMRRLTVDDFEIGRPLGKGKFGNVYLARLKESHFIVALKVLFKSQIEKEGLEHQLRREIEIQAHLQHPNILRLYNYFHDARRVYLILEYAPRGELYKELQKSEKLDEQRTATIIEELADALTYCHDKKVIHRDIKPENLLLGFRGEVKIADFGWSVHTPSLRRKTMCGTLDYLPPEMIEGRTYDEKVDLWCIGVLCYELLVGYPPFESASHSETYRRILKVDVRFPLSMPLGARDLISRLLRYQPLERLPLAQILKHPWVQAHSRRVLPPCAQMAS

[11] = target: Serine/threonine-protein kinase PLK3 (Homo sapiens) (UniProt Q9H4B4); assay: Inhibition of recombinant human Plk3 (19 to 301 residues) at 1 uM using casein as substrate measured after 40 mins in presence of [gamma33P]ATP by scintillation counting method relative to control
Sequence of Serine/threonine-protein kinase PLK3 (Homo sapiens) (Q9H4B4 whole entry, looked up, the tested form may be a part): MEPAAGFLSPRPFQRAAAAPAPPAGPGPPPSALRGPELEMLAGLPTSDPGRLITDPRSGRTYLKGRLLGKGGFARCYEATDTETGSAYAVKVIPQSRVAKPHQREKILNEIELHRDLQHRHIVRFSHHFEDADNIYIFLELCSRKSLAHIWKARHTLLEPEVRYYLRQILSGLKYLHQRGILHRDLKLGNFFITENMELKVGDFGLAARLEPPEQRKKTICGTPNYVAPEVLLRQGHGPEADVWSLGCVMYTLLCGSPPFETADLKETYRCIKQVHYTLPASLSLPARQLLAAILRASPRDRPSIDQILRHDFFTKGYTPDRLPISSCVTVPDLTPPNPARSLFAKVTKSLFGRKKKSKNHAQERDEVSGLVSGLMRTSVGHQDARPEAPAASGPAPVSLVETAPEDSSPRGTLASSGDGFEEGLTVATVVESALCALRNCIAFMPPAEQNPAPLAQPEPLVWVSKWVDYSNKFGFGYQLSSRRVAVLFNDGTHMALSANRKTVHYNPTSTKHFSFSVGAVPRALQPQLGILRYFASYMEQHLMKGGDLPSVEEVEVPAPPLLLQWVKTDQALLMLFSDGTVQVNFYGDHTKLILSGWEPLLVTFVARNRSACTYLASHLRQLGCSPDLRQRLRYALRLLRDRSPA
Outline: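 Single-point inhibition at 1 µM was measured in the Eurofins KinaseProfiler panel. Values are the mean of two independent experiments.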

[12] = target: Serine/threonine-protein kinase 4 (Homo sapiens) (UniProt Q13043); assay: Inhibition of recombinant full-length human MST1 at 1 uM using KKSRGDYMTMQIG as substrate measured after 40 mins in presence of [gamma33P]ATP by scintillation counting method relative to control
[13] = target: Serine/threonine-protein kinase VRK2 (Homo sapiens) (UniProt Q86Y07); assay: Inhibition of recombinant human VRK2 (1 to 336 residues) at 1 uM using casein as substrate measured after 40 mins in presence of [gamma33P]ATP by scintillation counting method relative to control
Sequence of Serine/threonine-protein kinase VRK2 (Homo sapiens) (Q86Y07 whole entry, the tested form may be a part): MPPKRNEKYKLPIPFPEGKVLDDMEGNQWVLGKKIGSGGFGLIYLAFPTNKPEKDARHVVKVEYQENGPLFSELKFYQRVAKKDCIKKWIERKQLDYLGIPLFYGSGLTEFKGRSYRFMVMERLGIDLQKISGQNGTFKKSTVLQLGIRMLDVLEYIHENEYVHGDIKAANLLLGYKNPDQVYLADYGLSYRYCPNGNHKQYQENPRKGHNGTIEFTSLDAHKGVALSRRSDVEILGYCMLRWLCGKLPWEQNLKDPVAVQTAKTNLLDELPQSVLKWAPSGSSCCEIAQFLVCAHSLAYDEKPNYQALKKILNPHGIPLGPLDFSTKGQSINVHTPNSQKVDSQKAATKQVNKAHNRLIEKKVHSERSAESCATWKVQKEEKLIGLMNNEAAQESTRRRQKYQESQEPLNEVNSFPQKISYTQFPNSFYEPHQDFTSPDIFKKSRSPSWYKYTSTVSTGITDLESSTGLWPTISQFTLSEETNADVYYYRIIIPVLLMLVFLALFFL

[14] = test system: PI3-kinase p110-alpha/p85-alpha (Homo sapiens), P27986+P42336 [E545K]; assay: Inhibition of recombinant full-length human PI3K p110alpha/p85alpha E545K mutant at 1 uM using phosphatidylinositol-4, 5-bisphosphate as substrate measured after 40 mins by HTRF assay relative to control; type: protein-complex assay
[15] = target: Cyclin-dependent kinase 5/CDK5 activator 1 (Homo sapiens) (UniProt Q00535+Q15078); assay: Inhibition of recombinant full-length human CDK5/p25 at 1 uM using Histone H1 as substrate measured after 40 mins in presence of [gamma33P]ATP by scintillation counting method relative to control; type: protein-complex assay
Sequence of Cyclin-dependent kinase 5/CDK5 activator 1 (Homo sapiens) (Q00535 whole entry): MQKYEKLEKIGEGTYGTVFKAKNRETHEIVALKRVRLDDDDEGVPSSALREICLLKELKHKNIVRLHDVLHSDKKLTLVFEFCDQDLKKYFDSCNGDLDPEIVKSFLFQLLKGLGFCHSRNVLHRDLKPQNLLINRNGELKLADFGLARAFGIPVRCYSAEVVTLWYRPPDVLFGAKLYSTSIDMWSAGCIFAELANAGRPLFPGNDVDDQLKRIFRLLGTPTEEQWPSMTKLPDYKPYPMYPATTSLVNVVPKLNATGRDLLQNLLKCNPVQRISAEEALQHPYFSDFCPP
Sequence of Cyclin-dependent kinase 5/CDK5 activator 1 (Homo sapiens) (Q15078 99-307 partner limits assumed): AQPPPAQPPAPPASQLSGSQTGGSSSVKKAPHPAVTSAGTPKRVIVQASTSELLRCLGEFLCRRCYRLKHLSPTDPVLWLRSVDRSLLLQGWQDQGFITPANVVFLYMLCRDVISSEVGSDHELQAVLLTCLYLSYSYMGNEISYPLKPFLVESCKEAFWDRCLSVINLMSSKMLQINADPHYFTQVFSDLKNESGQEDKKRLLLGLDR

A549 [16] = assay: Down regulation of CDK9 expression in human A549 cells at 0.25 to 1 uM after 24 hrs by Western blot analysis; type: functional, cell-based
Outline: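 A549 and H1299 cells treated for 24 h with serial dilutions alongside a DMSO control. Protein extracts resolved and immunoblotted.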

A549 [17] = assay: Induction of apoptosis in human A549 cells assessed as early apoptotic cells at 1 uM after 48 hrs by AnnexinV-FITC/PI staining-based flow cytometric analysis (reference value: 2.91%); type: functional
[18] = target: Serine/threonine-protein kinase ULK1 (Homo sapiens) (UniProt O75385); assay: Inhibition of human ULK1 (1 to 314 residues) at 1 uM using casein as substrate measured after 40 mins in presence of [gamma33P]ATP by scintillation counting method relative to control
[19] = target: Ribosomal protein S6 kinase alpha-4 (Homo sapiens) (UniProt O75676); assay: Inhibition of recombinant human MSK2 (2 to end residues) at 1 uM using GRPRTSSFAEGKK as substrate measured after 40 mins in presence of [gamma33P]ATP by scintillation counting method relative to control
Sequence of Ribosomal protein S6 kinase alpha-4 (Homo sapiens) (O75676 whole entry, looked up): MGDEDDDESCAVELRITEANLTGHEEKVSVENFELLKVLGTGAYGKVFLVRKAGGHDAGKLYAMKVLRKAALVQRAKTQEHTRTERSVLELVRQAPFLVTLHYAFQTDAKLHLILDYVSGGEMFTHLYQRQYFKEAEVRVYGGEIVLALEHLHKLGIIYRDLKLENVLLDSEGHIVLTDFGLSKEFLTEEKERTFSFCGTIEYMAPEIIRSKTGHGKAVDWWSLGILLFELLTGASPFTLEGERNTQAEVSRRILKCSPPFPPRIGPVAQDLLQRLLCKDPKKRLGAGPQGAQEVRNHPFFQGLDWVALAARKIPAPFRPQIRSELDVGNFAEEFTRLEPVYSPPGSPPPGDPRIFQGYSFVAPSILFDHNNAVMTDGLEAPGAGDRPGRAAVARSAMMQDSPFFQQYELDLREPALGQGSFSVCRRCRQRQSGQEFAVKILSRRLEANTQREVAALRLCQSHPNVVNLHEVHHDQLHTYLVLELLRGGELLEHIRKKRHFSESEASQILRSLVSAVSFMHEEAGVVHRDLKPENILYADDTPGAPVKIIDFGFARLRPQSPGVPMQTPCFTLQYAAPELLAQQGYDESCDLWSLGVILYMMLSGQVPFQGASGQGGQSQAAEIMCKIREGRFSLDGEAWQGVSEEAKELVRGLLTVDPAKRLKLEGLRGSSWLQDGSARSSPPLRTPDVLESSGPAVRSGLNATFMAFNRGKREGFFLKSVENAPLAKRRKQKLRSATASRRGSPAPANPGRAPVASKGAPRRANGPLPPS

NCI-H1299 [20] = assay: Antitumour activity against human H1299 cells xenografted in Balb/c mouse assessed as inhibition of tumour growth at 40 mg/kg, po administered for 21 days by digital caliper method relative to control; type: functional; conditions: 504 h, read-out: TGI
Outline: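 Female nude mice, 6-8 weeks old, injected subcutaneously with 1×10^6 H1299 cells (100 µL of a 1×10^7/mL suspension in serum-free medium). At 100-120 mm3, randomized into groups of 5. Dosed orally each day for 21 days with drug dissolved in DMSO, or with vehicle. Caliper measurements and body weight taken every other day. Volume = short²×long×0.5. Growth inhibition based on change in volume relative to vehicle. Tumours weighed at the end.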

NCI-H1299 [21] = assay: Inhibition of tumorsphere formation in human H1299 cells assessed as reduction in side population ratio by PI/Hoechst 33342 staining based flow cytometry; type: functional, cell-based
NCI-H1299 [22] = assay: Antitumour activity against human H1299 cells xenografted in Balb/c mouse assessed as effect on cyclin T1 level at 20 to 80 mg/kg, po administered for 3 weeks by immunohistochemistry

Question: For `CN(C)C(=O)c1cc2cnc(Nc3ccc(NC(=O)CCCCCCCN=C=S)cc3)nc2n1C1CCCC1`, which inhibition [1] is on record?
Answer: Its inhibition is 7%.

Question: And the Activity (NCI-H1299 [2])?
Answer: Its Activity is 0.432%.

Question: What about the inhibition [3] of the same molecule?
Answer: The inhibition was 2%.

Question: And the inhibition [4]?
Answer: The inhibition was 7%.

Question: What about the Activity (A549 [5]) of the same molecule?
Answer: The Activity was 5.83%.

Question: And the inhibition [6]?
Answer: Its inhibition is 72%.

Question: And the Activity (A549 [7])?
Answer: Its Activity is “Dose-dependent effect”.

Question: What about the inhibition [8] of the same molecule?
Answer: Its inhibition is 13%.

Question: And the inhibition (Homo sapiens)?
Answer: Its inhibition is 77%.

Question: And the inhibition [9]?
Answer: Its inhibition is 0%.

Question: What about the inhibition [10] of the same molecule?
Answer: Its inhibition is 72%.

Question: And the inhibition [11]?
Answer: The inhibition was 1%.

Question: And the inhibition [12]?
Answer: The inhibition was 17%.

Question: And the inhibition [13]?
Answer: The inhibition was 0%.

Question: What about the inhibition [14] of the same molecule?
Answer: Its inhibition is 4%.

Question: And the inhibition [15]?
Answer: The inhibition was 63%.

Question: What about the Activity (A549 [16]) of the same molecule?
Answer: Its Activity is “inactive”.

Question: What about the Activity (A549 [17]) of the same molecule?
Answer: The Activity was 1.06%.

Question: What about the inhibition [18] of the same molecule?
Answer: The inhibition was -3%.

Question: What about the inhibition [19] of the same molecule?
Answer: Its inhibition is 6%.

Question: And the inhibition in vivo at 40 mg/kg (NCI-H1299 [20])?
Answer: Its inhibition in vivo at 40 mg/kg is 89.7%.

Question: What about the inhibition (NCI-H1299 [21]) of the same molecule?
Answer: The inhibition was “Dose-dependent effect”.

Question: What about the Activity (NCI-H1299 [22]) of the same molecule?
Answer: Its Activity is “inactive”.
